Assay outcomes (PubChem BioAssay)
MRP resist rev: reversal of MRP1-mediated doxorubicin resistance, primary screen, H69AR cells, doxorubicin co-treatment. H69AR cells + 2 uM doxorubicin, CellTiter-Glo, 72 h. differential viability (reversal), % at 10 µM. hit rate 0.04% among 85,000. AID 602, 2007;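 active = viability drop by adding the cancer drug above about 55%, with treated viability meeting a 40% cutoff, limit read from the data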;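 also: larger differential means the compound sensitizes cells more to doxorubicin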
BB579 growth dn: growth inhibitors of yeast BB579 in restrictive medium, primary screen, yeast lifespan-shortening project, S. cerevisiae; OD615, 48 h; inhibition, % at 10 µM; hit rate 0.51% among 140,000;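 active = inhibition above a set limit, 3 SD over the mean compound inhibition, cut at about 44% in these data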
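Detection: OD615 turbidity measurement; Material: Saccharomyces cerevisiae DeaD strain BB579, replicative lifespan model yeast; Timing: 48 h exposure, 30 °C; Doses: single 10 µM dose; Medium: CSMM-D restrictive synthetic medium containing dextrose (glucose); Controls: amphotericin B at 10 µg/mL as positive control.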
Yeast life ext: compounds extending yeast replicative lifespan, primary screen, S. cerevisiae, OD615; S. cerevisiae growth with nicotinamide; deaD strain in restrictive glucose medium; inhibition of the nicotinamide effect, % at 10 µM; hit rate 0.68% among 130,000;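 active = inhibition above a set limit, placed 3 SD over the median of all compounds, cut at about 26% in these data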
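Test system – modified budding yeast, DeaD strain · Compound – single dose 10 µM compound, 0.25% DMSO · Times – culture preincubation 4 h, compound exposure 48 h, both 30 °C · Detection – optical density (absorbance) at 615 nm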
MRP1 act: H69AR viability gain despite doxorubicin, primary screen, MRP-1 activator project, H69AR cells, CellTiter-Glo | hit rate 0.61% among 140,000 | viability increase, % at 10 µM | AID 799, 2007 | viability rescue;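 active = viability gain under doxorubicin at or above a set limit, the compound median plus 3 SD, cut at about 4.7% in these data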;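 also: MRP-1 overexpressing cells given doxorubicin 25 µM after compound pretreatment; 18-22 h compound pretreatment then 72 h with doxorubicin before readout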
sdo1 growth: growth rescue of sdo1-depleted yeast, primary screen, S. cerevisiae, bone marrow failure model; S. cerevisiae sdo1-depleted JHY4D growth rescue, OD600 30 h; stronger effect = higher value; pdr5 snq2 efflux-pump mutant strain; z-score at 10 µM; hit rate 0.21% among 140,000;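 active = z-score above 3 at both the 24 hr and the 30 hr optical density reads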
Phagocyt inh: inhibitors of macrophage phagocytosis, primary screen, imaging, J774A.1 cells, IgG beads; hit rate 0.07% among 110,000; J774A.1 macrophage IgG-bead phagocytosis; inhibition, % at 5 µM;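 active = inhibition above the mean of the plate negative controls plus 5 SD, cut at about 13% in these data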;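 also: phagocytic index as fraction of beads internalized from green versus red external bead signal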
Hits are given with their value; n = inactive; x = no result shown; + = active, no number; [ ] = another dose, or the depositor's remark. The list is not random: actives were taken first. Their share in the collection is about 2.1%.

SMILES	MRP resist rev	BB579 growth dn	Yeast life ext	MRP1 act	sdo1 growth	Phagocyt inh
COc1ccc(/C(C)=N/NC(=O)c2ccc(CSc3cccc4cccnc34)cc2)cc1OC	n	71	n	n	n	x
C/C(N)=C(/C#N)C(=O)COC(=O)c1cccc2ccccc12	x	n	n	n	n	n
Cn1c(N)c(C(=O)c2ccc(F)cc2F)c(=O)n(C)c1=O	x	n	40.4	n	n	n
Cc1ccc(S(=O)(=O)N2CCN(CC(=O)N/N=C\c3cccnc3)CC2)cc1	x	n	n	n	n	n
O=c1cc(O)c2c(=O)n(-c3ccccc3)c3c(c2o1)CCCCC3	x	n	78	n	n	n
COc1ccc(C)cc1NC(=O)C1CCCN(S(=O)(=O)c2cnc[nH]2)C1 (configuration not stated)	n	n	n	n	n	n
COc1ccccc1S(=O)(=O)Cc1ccc(C(=O)N2CCN(c3ccccc3)CC2)o1	n	n	n	n	n	n
O=C1C(=O)c2c(C(=O)c3ccccc3)coc2-c2ccccc21	n	99	n	n	n	n
Cc1cccc(NC(=S)N(C)C2(c3ccccc3Cl)CCCCC2=O)c1 (configuration not stated)	x	n	n	n	n	33[artifact]
O=C(NCc1cccs1)c1cnc2sccn2c1=O	n	n	n	n	n	n
Cc1cc(C)nc(NN2C(=O)/C(=C/c3ccc(O)cc3)SC2=S)n1	x	n	n	7.8	n	x
N#CCSc1ccsc1C(=O)Nc1ccc(F)cc1	x	n	n	n	n	n
Oc1c(I)cc(Cl)c2cccnc12	n	98	n	n	n	x
C=CCn1c(SCC2=C(C(=O)OCC)C(C)NC(=O)N2)nnc1C1CCCCC1 (configuration not stated)	x	n	n	n	n	n
COc1cccc(CC(=O)Nn2c(C)nc3ccccc3c2=O)c1	n	n	n	n	n	n
O=C(Nc1ccc(Cl)cc1)ON=C1CCCC1	x	99.1	n	n	n	n
CC12CCC(C(=O)n3c1nc1ccccc13)C2(C)C (configuration not stated)	n	n	n	n	n	n
O=C(/C=C/c1ccccc1)n1cnnc1SC/C=C/c1ccccc1	x	n	n	4.7	n	n
O=C(Cn1c(=O)c2c(ncn2Cc2ccccc2)n(Cc2ccccc2)c1=O)N1CCc2ccccc21	n	n	n	5.3	n	n
O=C(/C(=C/c1ccc(Cl)cc1)c1nc2ccccc2[nH]1)c1cccs1	x	n	31	n	n	n
C=C(Cl)COc1ccc2c(CC)cc(=O)oc2c1	n	n	n	n	n	n
O=C(NCc1ccc(F)cc1)c1noc2c1CCCCC2	n	n	n	n	n	n
Cc1sc2nc(SCC(=O)N3CCN(CCO)CC3)n(-c3ccccc3)c(=O)c2c1C	n	n	n	n	n	+
CCOC(=O)c1ccc(-n2[nH]c(-c3ccccc3)cc2=O)cc1	n	97	n	n	n	n
CCOC(=O)c1cn(-c2nc(-c3ccc(Cl)cc3)cs2)c2c(F)c(N3CC(C)OC(C)C3)c(F)cc2c1=O (configuration not stated)	x	n	n	n	n	x
SMILES	MRP resist rev	BB579 growth dn	Yeast life ext	MRP1 act	sdo1 growth	Phagocyt inh
COc1cc(CNCCN2CCOCC2)ccc1OCc1ccc(Cl)cc1Cl	x	n	n	n	n	n
N/C(Cc1ccccc1)=N\OC(=O)c1cccc2ccccc12	x	84	n	n	n	n
COc1ccc(CNC(=O)C2CCN(c3nc(OC)nc(OC)n3)CC2)cc1	x	n	90	n	n	x
CC1CCN(c2oc(-c3cccc4ccccc34)nc2C#N)CC1	n	n	n	n	n	x
NC1=NC(=O)/C(=C/c2cn(CCC(=O)O)nc2-c2ccc(F)cc2)S1	x	n	n	n	n	n
COC(=O)C(Cc1c[nH]c2ccccc12)NC(=O)C(C)C (configuration not stated)	n	n	n	n	n	n
CCOC(=O)c1ccc(Oc2nc(NC(C)(C)C)nc(N(C)C)n2)cc1	n	n	n	7.0	n	n
CC(C)OC(=O)n1c(=S)oc2ccccc21	n	n	n	n	n	n
